What was measured:
[1] = target: T1, 11-beta-hydroxysteroid dehydrogenase 1 (Homo sapiens, UniProt P28845); experiment: Inhibition of human cloned 11beta-HSD1 by scintillation proximity assay
[2] = target: T1, 11-beta-hydroxysteroid dehydrogenase 1; experiment: Inhibition of human recombinant 11beta-HSD1 expressed in HEK293 cells; assay type: cell-based
[3] = target: T1, 11-beta-hydroxysteroid dehydrogenase 1; experiment: Inhibition of human recombinant 11beta-HSD1 expressed in HEK293 cells in presence of 3% human serum albumin; assay type: cell-based
[4] = Metabolic stability in human liver microsomes assessed as compound remaining at 1 uM after 30 mins; assay type: ADME, Microsome; settings: read-out: Stability
[5] = Metabolic stability in rat liver microsomes assessed as compound remaining at 1 uM after 30 mins; assay type: ADME, Microsome; settings: read-out: Stability
[6] = target: T1, 11-beta-hydroxysteroid dehydrogenase 1; experiment: Inhibition of 11beta-HSD1 in human adipocytes; assay type: cell-based
[7] = target: T2, 11-beta-hydroxysteroid dehydrogenase type 2 (Homo sapiens, UniProt P80365); experiment: Inhibition of 11beta-HSD2 by scintillation proximity assay
T2 sequence (P80365 whole entry): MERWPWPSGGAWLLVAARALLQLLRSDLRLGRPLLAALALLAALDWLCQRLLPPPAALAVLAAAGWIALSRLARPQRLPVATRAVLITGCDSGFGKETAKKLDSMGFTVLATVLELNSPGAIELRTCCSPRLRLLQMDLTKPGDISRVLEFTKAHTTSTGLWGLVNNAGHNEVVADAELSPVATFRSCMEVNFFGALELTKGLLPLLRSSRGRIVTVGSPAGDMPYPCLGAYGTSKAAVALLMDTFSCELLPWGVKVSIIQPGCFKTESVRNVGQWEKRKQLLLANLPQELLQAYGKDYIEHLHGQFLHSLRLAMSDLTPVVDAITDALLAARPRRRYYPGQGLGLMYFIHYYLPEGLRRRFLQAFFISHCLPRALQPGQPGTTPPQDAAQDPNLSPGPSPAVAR

[8] = Clearance in rat; assay type: ADME, organism-based; settings: in vivo
Rattus norvegicus [9] = experiment: Clearance in rat at 0.17 mg/kg, iv; assay type: ADME, organism-based; set-up: dose 0.17 mg/kg, route intravenous; settings: in vivo
Procedure, shortened: (§1)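 Rats were given a single iv dose of 0.17 mg/kg, with a parallel 2.0 mg/kg oral arm. Clearance, half-life, Vdss and AUC were derived from the iv data.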

[10] = Half life in rat at 0.17 mg/kg, iv; assay type: ADME, organism-based; set-up: dose 0.17 mg/kg, route intravenous; settings: in vivo; procedure, shortened: as §1
[11] = Volume of distribution at steady state in rat at 0.17 mg/kg, iv; assay type: ADME, organism-based; set-up: dose 0.17 mg/kg, route intravenous; settings: in vivo, read-out: Vdss; procedure, shortened: as §1
Rattus norvegicus [12] = experiment: AUC in rat at 0.17 mg/kg, iv; assay type: ADME, organism-based, Plasma; set-up: dose 0.17 mg/kg, route intravenous; settings: in vivo; procedure, shortened: as §1
[13] = Oral bioavailability in rat at 2.0 mg/kg; assay type: ADME, organism-based; settings: in vivo
Procedure, shortened: (§2)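 Oral bioavailability came from a 2.0 mg/kg po dose compared against an iv arm. The iv dose was 0.5 mg/kg in monkey, dog and one rat group, and 0.17 mg/kg in the other rat group.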

Rattus norvegicus [14] = experiment: Clearance in rat at 0.5 mg/kg, iv; assay type: ADME, organism-based; set-up: dose 0.5 mg/kg, route intravenous; settings: in vivo
Procedure, shortened: (§3)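 Single iv dose of 0.5 mg/kg in rat, cynomolgus monkey or dog. This dose group was run alongside a 2.0 mg/kg oral arm. Clearance, half-life, Vdss and AUC were taken from the iv arm.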

[15] = Half life in rat at 0.5 mg/kg, iv; assay type: ADME, organism-based; set-up: dose 0.5 mg/kg, route intravenous; settings: in vivo; procedure, shortened: as §3
[16] = Volume of distribution at steady state in rat at 0.5 mg/kg, iv; assay type: ADME, organism-based; set-up: dose 0.5 mg/kg, route intravenous; settings: in vivo, read-out: Vdss; procedure, shortened: as §3
Rattus norvegicus [17] = experiment: AUC in rat at 0.5 mg/kg, iv; assay type: ADME, organism-based, Plasma; set-up: dose 0.5 mg/kg, route intravenous; settings: in vivo; procedure, shortened: as §3
Cynomolgus monkey [18] = experiment: Clearance in cynomolgus monkey at 0.5 mg/kg, iv; assay type: ADME, organism-based, Macaca fascicularis; set-up: dose 0.5 mg/kg, route intravenous; settings: in vivo; procedure, shortened: as §3
[19] = Half life in cynomolgus monkey at 0.5, iv; assay type: ADME, organism-based, Macaca fascicularis; settings: in vivo; procedure, shortened: as §3
[20] = Volume of distribution at steady state in cynomolgus monkey at 0.5, iv; assay type: ADME, organism-based, Macaca fascicularis; settings: in vivo, read-out: Vdss; procedure, shortened: as §3
Cynomolgus monkey [21] = experiment: AUC in cynomolgus monkey at 0.5, iv; assay type: ADME, organism-based, Macaca fascicularis, Plasma; settings: in vivo; procedure, shortened: as §3
[22] = Oral bioavailability in cynomolgus monkey at 2.0; assay type: ADME, organism-based, Macaca fascicularis; settings: in vivo; procedure, shortened: as §2
Canis familiaris [23] = experiment: Clearance in dog at 0.5 mg/kg, iv; assay type: ADME, organism-based, Canis lupus familiaris; set-up: dose 0.5 mg/kg, route intravenous; settings: in vivo; procedure, shortened: as §3
[24] = Half life in dog at 0.5, iv; assay type: ADME, organism-based, Canis lupus familiaris; settings: in vivo; procedure, shortened: as §3
[25] = Volume of distribution at steady state in dog at 0.5, iv; assay type: ADME, organism-based, Canis lupus familiaris; settings: in vivo, read-out: Vdss; procedure, shortened: as §3
Canis familiaris [26] = experiment: AUC in dog at 0.5, iv; assay type: ADME, organism-based, Canis lupus familiaris, Plasma; settings: in vivo; procedure, shortened: as §3
[27] = Oral bioavailability in dog at 2.0; assay type: ADME, organism-based, Canis lupus familiaris; settings: in vivo; procedure, shortened: as §2
[28] = Inhibition of cynomolgus monkey recombinant 11beta-HSD1; set-up: species or system Macaca fascicularis
Plasma = experiment: Drug level in of cynomolgus monkey plasma at 2 mg/kg, po; assay type: ADME, organism-based, Macaca fascicularis; set-up: dose 2 mg/kg, route oral; settings: in vivo
Procedure, shortened: (§4)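 Cynomolgus monkeys received an oral dose of 2 or 10 mg/kg and were sacrificed 2 h postdose. Mesenteric fat was excised and compound levels were determined in adipose (ng/g) and in plasma.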

[29] = Drug level in of cynomolgus monkey mesenteric fat at 2 mg/kg, po; assay type: ADME, organism-based, Macaca fascicularis; set-up: dose 2 mg/kg, route oral; settings: in vivo; procedure, shortened: as §4
[30] = Drug level in of cynomolgus monkey mesenteric fat at 10 mg/kg, po; assay type: ADME, organism-based, Macaca fascicularis; set-up: dose 10 mg/kg, route oral; settings: in vivo; procedure, shortened: as §4
Cynomolgus monkey [31] = experiment: Ex vivo inhibition of 11beta-HSD1 in orally dosed cynomolgus monkey mesenteric fat assessed as [3H][…] production; settings: Macaca fascicularis, oral

T1 sequence (P28845 whole entry): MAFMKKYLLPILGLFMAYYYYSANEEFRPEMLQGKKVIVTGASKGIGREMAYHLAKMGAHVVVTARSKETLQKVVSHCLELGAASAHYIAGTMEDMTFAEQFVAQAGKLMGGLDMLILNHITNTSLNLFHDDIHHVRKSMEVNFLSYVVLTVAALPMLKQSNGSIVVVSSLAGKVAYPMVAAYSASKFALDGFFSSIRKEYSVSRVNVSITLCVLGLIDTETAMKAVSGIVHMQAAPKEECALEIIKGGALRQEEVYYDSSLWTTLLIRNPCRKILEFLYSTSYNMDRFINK

Structure (SMILES)	IC50 [1] [nM]	IC50 [2] [nM]	IC50 [3] [nM]	remaining at 0.5 h, 1 µM [4] [%]	remaining at 0.5 h, 1 µM [5] [%]	IC50 [6] [nM]	IC50 [7] [nM]	other results
C[C@](O)(c1ccc(C(=O)N(CC(F)(F)F)C2CCCCC2)cc1)C(F)(F)F	2.6	24	163	17	< 5			
C[C@](O)(c1ccc(C(=O)N(C2CC2)[C@H]2CC[C@H](c3ccccc3)CC2)cc1)C(F)(F)F	1.3	16	155	> 90	> 90	9.8	> 10000	
C[C@](O)(c1ccc(C(=O)N(C2CC2)[C@H]2CC[C@H](c3cccnc3)CC2)cc1)C(F)(F)F	1.4	5.8	124	> 90	51	3	> 10000	bioavailability [13]: 72%; CL (Rattus norvegicus [14]): 17 mL/min/kg; half-life [15]: 4.5 h; Vd [16]: 6.7 L/kg; AUC (Rattus norvegicus [17]): 481 ng·h/mL; CL (Cynomolgus monkey [18]): 8.3 mL/min/kg; half-life [19]: 11.2 h; Vd [20]: 8.1 L/kg; AUC (Cynomolgus monkey [21]): 1010 ng·h/mL; bioavailability [22]: 64%; CL (Canis familiaris [23]): 10 mL/min/kg; half-life [24]: 9.3 h; Vd [25]: 3.5 L/kg; AUC (Canis familiaris [26]): 915 ng·h/mL; bioavailability [27]: 4%; IC50 [28]: 39 nM; Drug uptake (Plasma): 604 ng/mL; Drug uptake [29]: 1211 ng/mL; Drug uptake [30]: 2890 ng/g; ED50 (Cynomolgus monkey [31]): 2 mg/kg
C[C@](O)(c1ccc(C(=O)N(C2CC2)[C@H]2CC[C@@H](c3ccccc3)CC2)cc1)C(F)(F)F	6.1	18	123	9	< 5		> 10000	
C[C@](O)(c1ccc(C(=O)N(C2CC2)[C@H]2CC[C@H](c3ccc(C#N)cc3)CC2)cc1)C(F)(F)F	0.7	12	161	> 90	> 90	3.4	> 10000	CL (Rattus norvegicus [9]): 1.83 mL/min/kg; half-life [10]: 15.7 h; Vd [11]: 2.5 L/kg; AUC (Rattus norvegicus [12]): 1590 ng·h/mL; bioavailability [13]: 29%
C[C@H]1CCCCN1S(=O)(=O)c1ccc(C(C)(O)C(F)(F)F)cc1 (stereo partly drawn)		2.1						

Now from value to molecule, other results behind:

IC50 [1] [nM]	IC50 [2] [nM]	IC50 [3] [nM]	remaining at 0.5 h, 1 µM [4] [%]	remaining at 0.5 h, 1 µM [5] [%]	IC50 [6] [nM]	IC50 [7] [nM]	Structure (SMILES)	other results
9	38	849	23	< 5			CC(O)(c1ccc(C(=O)N(CC2CC2)C2CCCCC2)cc1)C(F)(F)F (racemic)	
1.3	1.3	25	5	< 5			CCN(C(=O)c1ccc([C@](C)(O)C(F)(F)F)cc1)C1CCCCC1	clearance [8]: 51.7 mL/min/kg
6.6		140	81	16	4.1	> 10000	C[C@](O)(c1ccc(C(=O)N(C2CC2)[C@H]2CC[C@H](F)CC2)cc1)C(F)(F)F	
0.7	1.3	11	> 90	42	0.2	> 10000	C[C@](O)(c1ccc(C(=O)N(C2CC2)[C@H]2CC[C@H](CCC#N)CC2)cc1)C(F)(F)F	CL (Rattus norvegicus [9]): 21.3 mL/min/kg; half-life [10]: 0.5 h; Vd [11]: 0.91 L/kg; AUC (Rattus norvegicus [12]): 393 ng·h/mL; bioavailability [13]: 83%
0.8	2.4	38	81	< 5		> 10000	C[C@](O)(c1ccc(C(=O)N(C2CCCCC2)C2CC2)cc1)C(F)(F)F	

Reference: ChEMBL document CHEMBL1157534, “Discovery of novel, potent benzamide inhibitors of 11beta-hydroxysteroid dehydrogenase type 1 (11beta-HSD1) exhibiting oral activity in an enzyme inhibition ex vivo model” (J Med Chem, 2008)
